{"source": "ChEMBL document CHEMBL1122944", "about": "“The histamine H2 receptor agonist impromidine: synthesis and structure-activity considerations” (J Med Chem, 1985)", "key": {"[1]": {"molecular_target": "Histamine H2 receptor (Cavia porcellus) (UniProt P47747)", "sequence (P47747 whole entry)": "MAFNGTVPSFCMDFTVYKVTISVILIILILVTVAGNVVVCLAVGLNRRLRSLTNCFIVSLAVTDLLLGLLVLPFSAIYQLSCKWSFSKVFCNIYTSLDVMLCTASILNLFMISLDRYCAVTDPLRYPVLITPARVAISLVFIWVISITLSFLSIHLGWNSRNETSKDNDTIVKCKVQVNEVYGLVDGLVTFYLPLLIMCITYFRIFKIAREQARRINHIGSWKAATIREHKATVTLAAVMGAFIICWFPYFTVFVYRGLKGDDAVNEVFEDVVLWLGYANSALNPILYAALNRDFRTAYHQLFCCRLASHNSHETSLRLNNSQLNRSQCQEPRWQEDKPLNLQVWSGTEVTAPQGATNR", "test": "Percent maximum response against histamine H2 receptor in guinea pig atrium was evaluated", "assay_type": "tissue-based", "conditions": "Cardiac atrium", "outline": "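Isolated guinea pig atrium under 400-mg tension with propranolol (0.5 μM). Complete cumulative dose-response curves to histamine and test agonist, up to 781 μM, used to find the maximum response obtainable, expressed relative to histamine.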"}, "[2]": {"molecular_target": "Histamine H2 receptor (Cavia porcellus) (UniProt P47747)", "test": "Agonistic activity against histamine H2 receptor in guinea pig atrium (potency relative to histamine =1)", "assay_type": "functional, tissue-based", "conditions": "Cardiac atrium", "outline": "(§1)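 Isolated guinea pig atrium, muscle under 400-mg tension, propranolol (0.5 μM) present. Agonist tested up to 781 μM (0.1% histamine) by cumulative dose-response curves. Potency relative to histamine taken from concentrations giving 50% of maximal response; selected compounds by 2 + 2 Latin square parallel-line assay against histamine.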"}, "Histamine H2 receptor [3]": {"molecular_target": "T1, Histamine H2 receptor (Cavia porcellus, UniProt P47747)", "T1 sequence (P47747 whole entry)": "as above", "test": "Antagonistic activity against H2 receptor in guinea pig.", "assay_type": "functional", "conditions": "read-out: pA2 (converted)"}, "[4]": {"molecular_target": "Histamine H2 receptor (Cavia porcellus) (UniProt P47747)", "test": "Agonistic activity against histamine H2 receptor in guinea pig atrium(potency relative to histamine =1)", "assay_type": "functional, tissue-based", "conditions": "Cardiac atrium", "outline": "as §1"}, "[5]": {"molecular_target": "Histamine H2 receptor (Cavia porcellus) (UniProt P47747)", "conditions": "Cardiac atrium"}, "Histamine H2 receptor [6]": {"molecular_target": "T1, Histamine H2 receptor", "test": "Antagonistic activity against H2 receptor in guinea pig was evaluated", "assay_type": "functional", "conditions": "read-out: pA2 (converted)", "outline": "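Guinea pig atrium under 400-mg tension with propranolol (0.5 μM). Histamine concentrations giving half-maximal response measured with and without several antagonist concentrations (B). K_B = B/(x − 1), x being the concentration ratio; pA2 = −log K_B.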"}}, "data": [{"smiles": "N=C(NCCCc1c[nH]cn1)NCCSCc1c[nH]cn1", "values": [{"measurement": "Max response", "setting": "[1]", "result": 95, "unit": "%"}, {"measurement": "Potency", "setting": "[2]", "result": 5.38}]}, {"smiles": "CSC(=N)NCCSCc1[nH]cnc1C", "values": [{"measurement": "Kb", "setting": "Histamine H2 receptor [3]", "result": 6.92, "unit": "µM"}]}, {"smiles": "CC1=NN(c2ccc([N+](=O)[O-])cc2)C(=O)C1[N+](=O)[O-].Cc1[nH]cnc1CSCC/N=C(\\N)NCCCc1cn(C)cn1", "values": [{"measurement": "Kb", "setting": "Histamine H2 receptor [3]", "result": 1.58, "unit": "µM"}, {"measurement": "Max response", "setting": "[1]", "result": 11, "unit": "%"}, {"measurement": "Potency", "setting": "[2]", "result": 0.007}]}, {"smiles": "Cc1[nH]cnc1CSCCNC(=N)NCCSCc1nc[nH]c1C", "values": [{"measurement": "Kb", "setting": "Histamine H2 receptor [3]", "result": 0.214, "unit": "µM"}]}, {"smiles": "Cc1[nH]cnc1CSCCNC(=N)NCCCc1c[nH]cn1", "values": [{"measurement": "Max response", "setting": "[1]", "result": 98.7, "unit": "%"}, {"measurement": "Potency", "setting": "[2]", "result": 48.1}]}, {"smiles": "N=C(NCCCCc1c[nH]cn1)NCCCc1c[nH]cn1", "values": [{"measurement": "Max response", "setting": "[1]", "result": 85.5, "unit": "%"}, {"measurement": "Potency", "setting": "[2]", "result": 12.3}]}, {"smiles": "C/N=C(\\N)NCCCc1nccs1", "values": [{"measurement": "Kb", "setting": "Histamine H2 receptor [3]", "result": 63.1, "unit": "µM"}]}, {"smiles": "CC1=NN(c2ccc([N+](=O)[O-])cc2)C(=O)C1[N+](=O)[O-].N=C(NCCCc1c[nH]cn1)NCCCc1c[nH]cn1", "values": [{"measurement": "Max response", "setting": "[1]", "result": 100, "unit": "%"}, {"measurement": "Potency", "setting": "[2]", "result": 4.83}]}, {"smiles": "C/N=C(\\N)NCCCCc1c[nH]cn1", "values": [{"measurement": "Kb", "setting": "Histamine H2 receptor [3]", "result": 100, "unit": "µM"}, {"measurement": "Max response", "setting": "[1]", "result": 46, "unit": "%"}, {"measurement": "Potency", "setting": "[2]", "result": 0.074}]}, {"smiles": "Cc1nc[nH]c1CSCCNC(=O)NCCCc1cnc[nH]1", "values": [{"measurement": "Kb", "setting": "Histamine H2 receptor [3]", "result": 6.31, "unit": "µM"}]}, {"smiles": "N=C(NCCCc1c[nH]cn1)NCCCc1nccs1", "values": [{"measurement": "Max response", "setting": "[1]", "result": 87, "unit": "%"}, {"measurement": "Potency", "setting": "[2]", "result": 26.6}]}, {"smiles": "N=C(NCCCc1c[nH]cn1)NCCSCc1nccs1", "values": [{"measurement": "Max response", "setting": "[1]", "result": 91, "unit": "%"}, {"measurement": "Potency", "setting": "[2]", "result": 24.4}]}, {"smiles": "C/N=C(\\N)NCCCc1c[nH]cn1", "values": [{"measurement": "Kb", "setting": "Histamine H2 receptor [3]", "result": 12.6, "unit": "µM"}, {"measurement": "Max response", "setting": "[1]", "result": 62, "unit": "%"}, {"measurement": "Potency", "setting": "[2]", "result": 0.2}]}, {"smiles": "CC1=NN(c2ccc([N+](=O)[O-])cc2)C(=O)C1[N+](=O)[O-].Cc1[nH]cnc1CSCC/N=C(\\N)NCCc1c[nH]cn1", "values": [{"measurement": "Max response", "setting": "[1]", "result": 100, "unit": "%"}, {"measurement": "Potency", "setting": "[2]", "result": 1.93}]}, {"smiles": "C/N=C(\\N)NCCSCc1[nH]cnc1C", "values": [{"measurement": "Kb", "setting": "Histamine H2 receptor [3]", "result": 16.2, "unit": "µM"}]}, {"smiles": "C/N=C(\\N)NCCc1c[nH]cn1", "values": [{"measurement": "Kb", "setting": "Histamine H2 receptor [3]", "result": "> 501", "unit": "µM"}, {"measurement": "Potency", "setting": "[4]", "result": 0.01}, {"measurement": "Max response", "setting": "[1]", "result": 62, "unit": "%"}]}, {"smiles": "C/N=C(\\N)NCCSCc1c[nH]cn1", "values": [{"measurement": "Kb", "setting": "Histamine H2 receptor [3]", "result": 41.7, "unit": "µM"}]}, {"smiles": "CC1=NN(c2ccc([N+](=O)[O-])cc2)C(=O)C1[N+](=O)[O-].CN/C(=N\\CCCc1c[nH]cn1)NCCSCc1[nH]cnc1C", "values": [{"measurement": "Potency", "setting": "[4]", "result": 0.062}, {"measurement": "Max response", "setting": "[1]", "result": 91, "unit": "%"}]}, {"smiles": "C/[S+]=C(/NCCCc1c[nH]cn1)NCCSCc1[nH]cnc1C", "values": [{"measurement": "Potency", "setting": "[5]", "result": 0.01}, {"measurement": "Kb", "setting": "Histamine H2 receptor [6]", "result": 17.8, "unit": "µM"}]}, {"smiles": "Cc1nc[nH]c1CSCCNC(=S)NCCCc1cnc[nH]1", "values": [{"measurement": "Kb", "setting": "Histamine H2 receptor [3]", "result": 1.2, "unit": "µM"}]}, {"smiles": "Cc1[nH]cnc1CSCC/N=C(\\N)SCCCc1c[nH]cn1", "values": [{"measurement": "Kb", "setting": "Histamine H2 receptor [3]", "result": 3.31, "unit": "µM"}]}, {"smiles": "Cc1[nH]cnc1CSCC/N=C(\\NC#N)NCCCc1c[nH]cn1", "values": [{"measurement": "Kb", "setting": "Histamine H2 receptor [3]", "result": 0.575, "unit": "µM"}]}, {"smiles": "Cc1[nH]cnc1CSCC/N=C(\\N)NCCCCc1c[nH]cn1", "values": [{"measurement": "Kb", "setting": "Histamine H2 receptor [3]", "result": 1.15, "unit": "µM"}, {"measurement": "Max response", "setting": "[1]", "result": 20, "unit": "%"}, {"measurement": "Potency", "setting": "[2]", "result": 0.83}]}, {"smiles": "CSC(=N)NCCCc1c[nH]cn1", "values": [{"measurement": "Kb", "setting": "Histamine H2 receptor [3]", "result": 25.1, "unit": "µM"}, {"measurement": "Max response", "setting": "[1]", "result": 23, "unit": "%"}, {"measurement": "Potency", "setting": "[2]", "result": 0.1}]}]}
